Data reported in publication PMC5598404 (Toxicology Reports, 2015).

Legend:
[1] = contain methionine sulfoxide in their ring; cited from earlier work
[2] = system: human breast cancer MCF7 cells; test: CytoTox 96 Non-Radioactive Cytotoxicity Assay, breast cancer MCF7 cells; assay type: cell-based; settings: MCF7, 12.5-200 μg/mL, 24 h and 48 h
Procedure, shortened: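 MCF7 cells from ATCC, grown in ATCC-formulated medium at 37 °C and 5% CO2. Seeded at 10,000 cells/well and grown to 70–80% confluence. Test compounds (DMSO stocks) were added at 200, 100, 50, 25 and 12.5 μg/mL (≈ μM, MW ~1000) for 24 h and 48 h. Negative control was 2% final DMSO. Read by CytoTox 96 kit; three independent experiments, each in triplicate.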

[3] = system: human breast cancer Sk-Br-3 cells; test: CytoTox 96 Non-Radioactive Cytotoxicity Assay, breast cancer Sk-Br-3 cells; assay type: cell-based
Procedure, shortened: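 Sk-Br-3 cells (ATCC) were kept in ATCC-formulated medium under 5% CO2 at 37 °C, plated at 10,000 cells/well and grown to 70–80% confluence. They were then exposed for 24 h or 48 h to test compounds from DMSO stocks at 400, 200, 100, 50 and 25 μg/mL. Cells given 2% DMSO (final) were the negative control. Cytotoxicity was read by CytoTox 96 kit in three independent experiments, each run in triplicate.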

## NαC-[Met-Leu-Val-Phe-Pro-Leu-Phe-Ile] (head to tail) [[MetO]-LOB1, [1-8-NαC],[1-Rs,Ss-MetO]-linusorb-B1]
[1]
  Relative hydrophobicity of methionine sulfoxide LOBs: less hydrophobic than their methionine containing counterparts
[2]
  Effect on MCF7 cells (in words): small cytoprotective effects
[3]; Sk-Br-3, 24 h exposure, 400 μg/mL, three independent experiments in triplicate
  Cytotoxicity towards Sk-Br-3 cells, 24 h, 400 μg/mL: 28%
[3]; Sk-Br-3, 24 h exposure, 25-400 μg/mL
  Concentration dependence of cytotoxicity towards Sk-Br-3 cells: only showed cytotoxicity at 400 μg/mL
[3]; Sk-Br-3, 48 h exposure, 400 μg/mL, three independent experiments in triplicate
  Cytotoxicity towards Sk-Br-3 cells, 48 h, 400 μg/mL: maintained their respective cytotoxicity
